Experimental data from PMC9237996 (Toxicological Sciences, 2022).
pKi: −log10 of the molar value. Where two headings read alike, the source gives them in different places.

How the values were obtained:
HepG2 cells [1] = assay: ROS formation by dihydroethidium; type: cell-based; settings: for RNS/ROS production rate constant 1: DILIsym input parameter, oxidative stress
Method in brief: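 HepG2 cells were exposed to a range of test-compound concentrations for 6 or 24 h, and ROS formation was read by dihydroethidium fluorescence. Three independent studies were run, each in triplicate. Intracellular compound level came from LC/MS/MS of cell lysate from a parallel culture, corrected for lysate and cell volume. DILIsym oxidative-stress parameters were fit by simulating the data under a steady-state in vitro dosing scheme.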

[2] = target: bile salt export pump (BSEP) (Homo sapiens, UniProt O95342); assay: BSEP membrane vesicle taurocholate transport inhibition; type: biochemical
Sequence of bile salt export pump (BSEP) (O95342 whole entry): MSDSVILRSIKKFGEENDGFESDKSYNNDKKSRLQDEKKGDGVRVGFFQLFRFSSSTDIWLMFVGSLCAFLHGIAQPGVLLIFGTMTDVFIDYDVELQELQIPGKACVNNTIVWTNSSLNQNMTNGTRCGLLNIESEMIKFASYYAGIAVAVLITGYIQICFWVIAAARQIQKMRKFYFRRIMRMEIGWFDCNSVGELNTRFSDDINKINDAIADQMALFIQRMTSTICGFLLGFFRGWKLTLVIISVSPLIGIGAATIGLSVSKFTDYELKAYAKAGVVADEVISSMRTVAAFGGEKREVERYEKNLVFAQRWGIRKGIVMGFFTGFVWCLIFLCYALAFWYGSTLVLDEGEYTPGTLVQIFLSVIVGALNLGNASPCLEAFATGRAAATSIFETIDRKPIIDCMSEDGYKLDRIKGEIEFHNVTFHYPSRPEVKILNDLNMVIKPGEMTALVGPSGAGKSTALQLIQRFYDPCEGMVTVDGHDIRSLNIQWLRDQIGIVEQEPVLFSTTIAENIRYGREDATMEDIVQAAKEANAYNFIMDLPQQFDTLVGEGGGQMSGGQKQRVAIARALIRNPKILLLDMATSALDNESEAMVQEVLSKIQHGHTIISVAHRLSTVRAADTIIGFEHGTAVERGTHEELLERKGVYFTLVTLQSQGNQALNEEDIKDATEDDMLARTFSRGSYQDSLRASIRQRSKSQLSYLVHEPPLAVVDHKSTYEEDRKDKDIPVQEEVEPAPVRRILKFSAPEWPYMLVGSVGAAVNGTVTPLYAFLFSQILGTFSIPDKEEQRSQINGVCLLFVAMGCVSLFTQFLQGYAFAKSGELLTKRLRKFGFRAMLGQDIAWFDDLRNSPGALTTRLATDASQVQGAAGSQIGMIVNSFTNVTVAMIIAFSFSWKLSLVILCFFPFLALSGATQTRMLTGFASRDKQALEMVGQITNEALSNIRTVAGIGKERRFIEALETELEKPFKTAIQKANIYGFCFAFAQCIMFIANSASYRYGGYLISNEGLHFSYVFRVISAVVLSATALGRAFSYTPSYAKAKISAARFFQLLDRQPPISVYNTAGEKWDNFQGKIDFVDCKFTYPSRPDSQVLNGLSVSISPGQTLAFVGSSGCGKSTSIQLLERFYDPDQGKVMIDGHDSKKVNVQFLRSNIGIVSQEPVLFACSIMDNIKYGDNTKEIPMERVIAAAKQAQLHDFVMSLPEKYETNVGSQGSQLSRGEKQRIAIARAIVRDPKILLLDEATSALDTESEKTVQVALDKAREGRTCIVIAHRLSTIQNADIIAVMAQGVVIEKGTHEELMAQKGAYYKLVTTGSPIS
Method in brief: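 ATP-dependent taurocholate uptake into membrane vesicles carrying human BSEP. Transport inhibition was measured across several taurocholate concentrations crossed with several test-compound concentrations. Data were fit with Michaelis-Menten kinetics to give the Ki and the inhibition type. These values were then used as inputs to DILIsym v6A.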

HepG2 cells [3] = assay: Seahorse oxygen consumption rate; type: cell-based; settings: DILIsym input parameter
Method in brief: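 Oxygen consumption rate was measured in HepG2 cells after 24 h incubation with the test compound. It was related to intracellular compound concentration, measured by LC/MS/MS on a parallel culture with lysate values corrected for lysate and cell volume. Three independent studies were run on HepG2 cells, each in triplicate. The data were translated into DILIsym v6A mitochondrial-dysfunction parameters (ETC inhibition, uncoupling).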

[4] = 12 weeks, clinical data, cited from earlier work

Structure (SMILES)	RNS/ROS production rate constant 1 (HepG2 cells [1])	BSEP inhibition alpha value [2]	pKi [2]	Coefficient for ETC Inhibition 3 (HepG2 cells [3]; mitochondrial dysfunction) [µM]	Coefficient for ETC inhibition 1 (HepG2 cells [3]; mitochondrial dysfunction)	Max inhibitory effect for ETC inhibition 3 (HepG2 cells [3]; mitochondrial dysfunction) [Dimensionless]	Uncoupler 1 effect Hill (HepG2 cells [3]; mitochondrial dysfunction)	Uncoupler 1 effect Km (HepG2 cells [3]; mitochondrial dysfunction)	Uncoupler 1 effect Vmax (HepG2 cells [3]; mitochondrial dysfunction)	mode of inhibition for BSEP [2]	further results
C[C@@H]1[C@H](c2c(F)ccc(F)c2F)C[C@H](NC(=O)c2cnc3c(c2)C[C@@]2(C3)C(=O)Nc3ncccc32)C(=O)N1CC(F)(F)F [Atogepant, atogepant]	0.0947 M⁻¹ s⁻¹	0.64 Dimensionless	3.84	0.1	38 170 µM	0.2	No effect	No effect	No effect		
N[C@@H]1c2cccnc2[C@H](OC(=O)N2CCC(n3c(=O)[nH]c4ncccc43)CC2)CC[C@H]1c1cccc(F)c1F [Rimegepant, rimegepant]	0.0972 M⁻¹ s⁻¹	Competitive	4.57	1.89	3470 µM	0.45	No effect	No effect	No effect	competitive	
O=C(N[C@@H]1CC[C@@H](c2cccc(F)c2F)CN(CC(F)(F)F)C1=O)N1CCC(n2c(=O)[nH]c3ncccc32)CC1 [Telcagepant, telcagepant]			4.72							mixed	RNS/ROS production rate constant 1 (HepG2 cells [1]; Telcagepant—High parameter set): 0.0972 M⁻¹ s⁻¹; RNS/ROS production rate constant 1 (HepG2 cells [1]; Telcagepant—Low parameter set): 0.0972 M⁻¹ s⁻¹; BSEP inhibition alpha value ([2]; Telcagepant—High parameter set): 4.32 Dimensionless; BSEP inhibition alpha value ([2]; Telcagepant—Low parameter set): 4.32 Dimensionless; Observed ALT > 3X ULN in Clinic ([4]; 140 mg BID): 1.9% (5/263); Observed ALT > 3X ULN in Clinic ([4]; 280 mg BID): 3.2% (8/265); Uncoupler 1 effect Hill (HepG2 cells [3]; Telcagepant—High parameter set): No effect; Uncoupler 1 effect Km (HepG2 cells [3]; Telcagepant—High parameter set): No effect; Uncoupler 1 effect Vmax (HepG2 cells [3]; Telcagepant—High parameter set): No effect; Uncoupler 1 effect Hill (HepG2 cells [3]; Telcagepant—Low parameter set): No effect; Uncoupler 1 effect Km (HepG2 cells [3]; Telcagepant—Low parameter set): No effect; Uncoupler 1 effect Vmax (HepG2 cells [3]; Telcagepant—Low parameter set): No effect
C[C@@H]1[C@H](c2ccccc2)C[C@H](NC(=O)c2cnc3c(c2)C[C@@]2(C3)C(=O)Nc3ncccc32)C(=O)N1CC(F)(F)F [Ubrogepant, ubrogepant]	0.0458 M⁻¹ s⁻¹	No inhibition				0.4	4.3 Dimensionless		22.5 Dimensionless	mixed	
Cc1cc(C[C@@H](NC(=O)N2CCC(c3cc4ccccc4[nH]c3=O)CC2)C(=O)N2CCN(C3CCN(C)CC3)CC2)cc2cn[nH]c12 [Zavegepant, zavegepant]	No ROS production	1.368 Dimensionless	< 3.47	2	1600 µM	1.5				mixed	Oxidative stress / increase in ROS in vitro (HepG2 cells [1]; qualitative, DHE staining, HepG2, 24-h incubation): did not cause an increase in ROS
